In publication PMC10099395 (Chemistry (Weinheim an Der Bergstrasse, Germany), 2022):
Blank lines part the entries; values can stand above or below the compound they belong to.

Experiments:
[1] = tested on: 25TAG (5′-FAM, 3′-TAMRA) (DNA, G4) TAGGGTTAGGGTTAGGGTTAGGGTT; assay: fluorescence melting; conditions: 100 mM KCl; 10 mM LiAsO2Me2, pH 7.2; 0.4 μM compound, 0.2 μM DNA
[2] = tested on: T98G cells (multidrug-resistant glioblastoma); assay: Cytotoxicity assay; format: cell-based; conditions: Homo sapiens, 96 h, read-out: GI50, T98G
How it was run: (§1)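 Adherent cells grown in MEM GlutaMAX with 10 % FBS, 1 % penicillin/streptomycin and 1 % non-essential amino acids at 37 °C, 5 % CO₂, passaged with TrypLE. Cells were plated at 0.125×10⁵ cells mL⁻¹ and test compound in DMSO was added after 4 h ([…], 0.5 % v/v DMSO). After 96 h, CellTiter-Glo luminescence was read and viability expressed relative to the DMSO control. Each condition was run at least three times, with two technical replicates per plate.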

[3] = tested on: A549 cells (cisplatin-resistant non-small-cell lung carcinoma); assay: Cytotoxicity assay; format: cell-based, human; conditions: for GI50: Homo sapiens, A549, 96 h, read-out: GI50, A549
How it was run: as §1

[4] = tested on: MRC-5 cells (noncancerous lung fibroblast); assay: Cytotoxicity assay; format: cell-based; conditions: Homo sapiens, MRC5, 96 h, read-out: GI50, MRC-5
How it was run: as §1

[5] = tested on: 25TAG (G4-DNA, hybrid-2, variant of human telomeric sequence); assay: Fluorescence-melting experiments; format: binding; conditions: pure ligand 0.4 μM, DNA 0.2 μM
How it was run: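 FAM/TAMRA-labelled oligonucleotides were annealed (95 °C, 5 min) at 0.23 μM in target-specific buffer. Final concentrations were 0.2 μM DNA and 1 μM ligand; as-synthesized mixtures were diluted in buffer without further treatment, and pure ligands were run at 0.1–1.0 μM. Melting used a 0.5 °C min⁻¹ ramp with FAM-channel fluorescence. Tm came from first-derivative peaks, and ΔTm was the difference of means from three experiments. ΔTm detection tops out at 36 °C (96 °C).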

ΔT m [1]: > 30 °C
SMILES: C[n+]1cc(NC(=O)c2ccc3ccc4ccc(C(=O)Nc5cc6ccccc6[n+](C)c5)nc4c3n2)cc2ccccc21

SMILES: C[n+]1cccc2cc(C=NNC(=O)c3ccc4ccc5ccc(C(=O)NN=Cc6ccc7c(ccc[n+]7C)c6)nc5c4n3)ccc21.[I-].[I-] [3Ef]
GI50 [2]: 11.2 ± 1.4 µM
GI50 [3]: 0.4 ± 0.06 µM
selectivity index, A549 with respect to MRC-5 cells ([3]; ratio of GI50 values, 96 h): ~67
GI50 [4]: 26.7 ± 2.4 µM

SMILES: O=C(NN=Cc1ccc(C[n+]2ccccc2)cc1)c1ccc2ccc3ccc(C(=O)NN=Cc4ccc(C[n+]5ccccc5)cc4)nc3c2n1.[Br-].[Br-] [3Ei]
ΔTm, 25TAG, pure ligands [5]: > 30 °C
GI50 [2]: 29.7 ± 2 µM
GI50 [3]: 3.2 ± 0.6 µM
GI50 [4]: 59.1 ± 5.5 µM
